Measurements taken from ChEMBL document CHEMBL1146242, “Synthesis and antibacterial activity of novel oxazolidinones with methylene oxygen- and methylene sulfur-linked substituents at C5-position” (2007).
≈ marks a conversion by molar mass, not a printed value.

How the values were obtained:
Type in all cases: functional
[1] = test system: Enterococcus faecium; test: Antimicrobial activity against vancomycin-resistant Enterococcus faecium 6A by agar dilution method
How it was run: (§1)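 NCCLS agar dilution MIC in Mueller Hinton agar. Compounds were made up as 1 mg/mL DMSO stocks and serially diluted 2-fold into molten agar, final range 16 to 0.015. Direct colony suspensions in saline were set to 0.5 McFarland, diluted 10-fold, and spotted with a replicator. Plates were incubated in ambient air at 35 °C for 18–24 h.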

[2] = test system: Haemophilus influenzae; test: Antimicrobial activity against Haemophilus influenzae ATCC 49247 by agar dilution method
How it was run: (§2)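 NCCLS agar dilution with serial 2-fold drug dilutions in Mueller Hinton agar, 16–0.015 µg/mL final. Drug stocks were 1 mg/mL in DMSO. The inoculum was a 0.5 McFarland saline colony suspension diluted 10-fold and replicator-spotted. As fastidious organisms, plates were incubated in 5% CO₂ at 35 °C for 18–24 h.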

[3] = test system: Streptococcus pneumoniae; test: Antimicrobial activity against Streptococcus pneumoniae ATCC 6303 by agar dilution method; how it was run: as §2
[4] = test system: Moraxella catarrhalis; test: Antimicrobial activity against Moraxella catarrhalis M2 by agar dilution method
How it was run: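 MIC was read by NCCLS agar dilution using doubling dilutions in Mueller Hinton agar, 16–0.015 µg/mL final, from 1 mg/mL DMSO stocks. Colonies were suspended in saline to 0.5 McFarland, diluted 10-fold and transferred with a replicator. Plates were incubated at 35 °C for 18–24 h.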

[5] = test system: Staphylococcus aureus; test: Antimicrobial activity against methicillin-resistant Staphylococcus aureus 33 by agar dilution method; how it was run: as §1
[6] = test system: Staphylococcus aureus; test: Antimicrobial activity against Staphylococcus aureus ATCC 25923 by agar dilution method; how it was run: as §1
[7] = test system: Staphylococcus aureus; test: Antimicrobial activity against Staphylococcus aureus 15187 by agar dilution method; how it was run: as §1
[8] = test system: Enterococcus faecalis; test: Antimicrobial activity against Enterococcus faecalis ATCC 29212 by agar dilution method
How it was run: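 Compounds were stocked at 1 mg/mL in DMSO. Direct colony suspensions in saline were set to 0.5 McFarland, diluted 10-fold and applied with a replicator. Plates were incubated in ambient air at 35 °C for 18–24 h.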

[9] = test system: Staphylococcus aureus; test: Antimicrobial activity against methicillin-resistant Staphylococcus aureus 562 by agar dilution method; how it was run: as §1
[10] = test system: Streptococcus pyogenes; test: Antimicrobial activity against Streptococcus pyogenes ATCC 19615 by agar dilution method

CN[C@H](CC(C)C)C(=O)N[C@H]1C(=O)N[C@@H](CC(N)=O)C(=O)N[C@H]2C(=O)N[C@H]3C(=O)N[C@H](C(=O)N[C@H](C(=O)O)c4cc(O)cc(O)c4-c4cc3ccc4O)[C@H](O)c3ccc(c(Cl)c3)Oc3cc2cc(c3O[C@@H]2O[C@H](CO)[C@@H](O)[C@H](O)[C@H]2O[C@H]2C[C@](C)(N)[C@H](O)[C@H](C)O2)Oc2ccc(cc2Cl)[C@H]1O [VANCOMYCIN]
MIC [1]: > 16 µg/mL | MIC [2]: > 64 µg/mL | MIC [3]: 0.5 µg/mL (≈ 0.345 µM) | MIC [4]: > 16 µg/mL

CC(=O)NC[C@H]1CN(c2ccc(N3CCN(c4ccc([N+](=O)[O-])s4)CC3)c(F)c2)C(=O)O1
MIC [1]: 0.25 µg/mL (≈ 0.539 µM) | MIC [2]: 8 µg/mL (≈ 17.3 µM) | MIC [5]: 0.25 µg/mL (≈ 0.539 µM) | MIC [6]: 0.25 µg/mL (≈ 0.539 µM) | MIC [3]: 0.125 µg/mL (≈ 0.27 µM) | MIC [7]: 0.25 µg/mL (≈ 0.539 µM) | MIC [8]: 0.25 µg/mL (≈ 0.539 µM) | MIC [9]: 0.25 µg/mL (≈ 0.539 µM) | MIC [10]: 0.125 µg/mL (≈ 0.27 µM) | MIC [4]: 0.25 µg/mL (≈ 0.539 µM)

O=C1O[C@@H](CO)CN1c1ccc(N2CCN(c3ccc([N+](=O)[O-])s3)CC2)c(F)c1
MIC [1]: 0.5 µg/mL (≈ 1.18 µM) | MIC [2]: 8 µg/mL (≈ 18.9 µM) | MIC [5]: 0.5 µg/mL (≈ 1.18 µM) | MIC [6]: 0.5 µg/mL (≈ 1.18 µM) | MIC [3]: 1 µg/mL (≈ 2.37 µM) | MIC [7]: 0.5 µg/mL (≈ 1.18 µM) | MIC [8]: 0.5 µg/mL (≈ 1.18 µM) | MIC [9]: 0.5 µg/mL (≈ 1.18 µM) | MIC [10]: 0.5 µg/mL (≈ 1.18 µM) | MIC [4]: 2 µg/mL (≈ 4.73 µM)

CC(=O)OC[C@H]1CN(c2ccc(N3CCN(c4ccc([N+](=O)[O-])s4)CC3)c(F)c2)C(=O)O1
MIC [1]: 1 µg/mL (≈ 2.15 µM) | MIC [2]: > 16 µg/mL | MIC [5]: 0.5 µg/mL (≈ 1.08 µM) | MIC [6]: 0.5 µg/mL (≈ 1.08 µM) | MIC [3]: 1 µg/mL (≈ 2.15 µM) | MIC [7]: 0.5 µg/mL (≈ 1.08 µM) | MIC [8]: 0.5 µg/mL (≈ 1.08 µM) | MIC [9]: 0.5 µg/mL (≈ 1.08 µM) | MIC [10]: 0.25 µg/mL (≈ 0.538 µM) | MIC [4]: > 16 µg/mL

Cc1ccccc1S(=O)(=O)NC(=O)OC[C@H]1CN(c2ccc(N3CCN(c4ccc([N+](=O)[O-])s4)CC3)c(F)c2)C(=O)O1
MIC [1]: 1 µg/mL (≈ 1.61 µM) | MIC [2]: > 16 µg/mL | MIC [5]: 16 µg/mL (≈ 25.8 µM) | MIC [6]: 16 µg/mL (≈ 25.8 µM) | MIC [3]: 1 µg/mL (≈ 1.61 µM) | MIC [7]: 16 µg/mL (≈ 25.8 µM) | MIC [8]: 8 µg/mL (≈ 12.9 µM) | MIC [9]: 16 µg/mL (≈ 25.8 µM) | MIC [10]: 0.5 µg/mL (≈ 0.807 µM) | MIC [4]: > 8 µg/mL

CC(=O)NC[C@H]1CN(c2ccc(N3CCOCC3)c(F)c2)C(=O)O1 [LINEZOLID]
MIC [1]: 2 µg/mL (≈ 5.93 µM) | MIC [2]: 4 µg/mL (≈ 11.9 µM) | MIC [10]: 2 µg/mL (≈ 5.93 µM) | MIC [4]: > 4 µg/mL
